Data from PMC4362967 (Chemistry & biology, 2015).
Where a SMILES comes first, the peptide text is derived from it. [ ]: non-standard residue; d: D form.

How the values were obtained:
G. mellonella = G. mellonella survival assay, uninfected; settings: in vivo
[1] = tested on: S. enterica mature biofilms; test: Flow cell biofilm assay with confocal microscopy; assay type: cell-based, Salmonella enterica; settings: top FIC combination, added at day 2
Procedure, shortened: (§1)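 Biofilms grown at 37°C in BM2 glucose minimal medium in flow chambers (1 × 4 × 40 mm channels) for 72 h. Test compound, antibiotic or both were added to the flow-through medium at day 2 of biofilm formation. Combination levels were taken from checkerboard FIC results, with peptide levels lowered in some cases. Cells were stained with LIVE/DEAD BacLight and imaged by confocal microscopy with 3D reconstruction.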

E. coli mature biofilms = test: Flow cell biofilm assay with confocal microscopy; assay type: cell-based, Escherichia coli; settings: top FIC combination, added at day 2
Procedure, shortened: as §1

[2] = tested on: P. aeruginosa PA14 biofilms; test: Flow cell biofilm assay with confocal microscopy; assay type: cell-based, Pseudomonas aeruginosa
Procedure, shortened: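 P. aeruginosa PA14 biofilms grown at 37°C in BM2 glucose minimal medium in flow chambers (1 × 4 × 40 mm channels). […] For eradication, test compound was first added after 2 days of growth. Cells were stained with LIVE/DEAD BacLight and imaged by confocal microscopy.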

P. aeruginosa PAO1 = test: C. elegans survival assay, infected; assay type: in vivo, Caenorhabditis elegans; settings: peptide 20 μg/ml, 25°C, average ± SD, n ≥ 12
[3] = tested on: A. baumannii mature biofilms; test: Flow cell biofilm assay with confocal microscopy; assay type: cell-based, Acinetobacter baumannii; settings: 0.8 μg/ml DJK-5 with tobramycin, added at day 2
Procedure, shortened: as §1

[4] = tested on: Klebsiella pneumoniae mature biofilms; test: Flow cell biofilm assay with confocal microscopy; assay type: cell-based; settings: top FIC combination, added at day 2
Procedure, shortened: as §1

P. aeruginosa biofilm = settings: relative to MIC; ref Overhage et al, 2008; cited from earlier work
P. aeruginosa = settings: free swimming (planktonic) cells; ref Overhage et al, 2008; cited from earlier work

Molecule	G. mellonella survival (%) 24h No infection (G. mellonella)	G. mellonella survival (%) 48h No infection (G. mellonella)	eradication of 2-day-old biofilms, combination with ceftazidime [1]	eradication of 2-day-old biofilms, combination with ceftazidime (E. coli mature biofilms)	biofilm inhibition in flow cells, combination with ciprofloxacin ([2]; 0.1 μg/ml of DJK-5 with 0.04 μg/ml of ciprofloxacin, added at day 0, 3 days)	eradication of 2-day-old biofilms, combination with ciprofloxacin ([2]; top FIC combination, added at day 2, P. aeruginosa PA14)	C. elegans survival (%) 24h P. aeruginosa PAO1 (P. aeruginosa PAO1; 24 h post infection)	C. elegans survival (%) 48h post infection P. aeruginosa PAO1 (P. aeruginosa PAO1; 48 h post infection)	eradication of 2-day-old biofilms, combination with tobramycin [3]	eradication of 2-day-old biofilms, combination with ciprofloxacin [4]	concentration active against P. aeruginosa biofilms (P. aeruginosa biofilm)	MIC (P. aeruginosa)
CC[C@@H](C)[C@@H](NC(=O)[C@@H](C)NC(=O)[C@@H](CCCNC(=N)N)NC(=O)[C@@H](Cc1c[nH]c2ccccc12)NC(=O)[C@@H](CCC(N)=O)NC(=O)[C@H](N)C(C)C)C(=O)N[C@H](CCCNC(=N)N)C(=O)N[C@@H](C(=O)N[C@H](CCCNC(=N)N)C(=O)N[C@@H](C(=O)N[C@@H](C(=O)N[C@H](CCCNC(=N)N)C(N)=O)[C@H](C)CC)C(C)C)C(C)C [DJK5] (H-[dV][dQ][dW][dR][dA][dI][dR][dV][dR][dV][dI][dR]-NH2; N-terminus and C-terminus assumed)	100 ± 0%	100 ± 0%	eradication	not synergistic	complete biofilm inhibition	much more limited dispersal but triggered cell death in remaining cells	99 ± 2 %	96 ± 4 %	eradication	eradication	–	–
LL-37: the human peptide LL-37, cationic host defense peptide	–	–	–	–	–	–	–	–	–	–	one sixteenth the MIC	> 64 µg/mL
